Experimental data pooled from the literature.
Lines come from different studies, so protocols differ.
PIK3CA H1047Y: Phosphatidylinositol 4,5-bisphosphate 3-kinase catalytic subunit alpha isoform (PIK3CA, Homo sapiens, UniProt P42336, H1047Y)
PIK3CA E542K: Phosphatidylinositol 4,5-bisphosphate 3-kinase catalytic subunit alpha isoform (PIK3CA, Homo sapiens, UniProt P42336, E542K)
PIK3CA: Phosphatidylinositol 4,5-bisphosphate 3-kinase catalytic subunit alpha isoform (PIK3CA, Homo sapiens, UniProt P42336)

C=CC(=O)N1CCC([C@@H]2CCNc3c(C(N)=O)c(-c4ccc(Oc5ccccc5)cc4)nn32)CC1  inhibition (PIK3CA H1047Y; enzyme activity, inhibitor; 1 µM): 12%
CCCCC(=O)Nc1ccc(-c2ccc3ncn(CCC)c(=O)c3c2)cn1  remaining binding (PIK3CA E542K; binding, competition with immobilised ligand; 0.5 µM): 96%
CO[C@@H]1[C@H](N(C)C(=O)c2ccccc2)C[C@H]2O[C@]1(C)n1c3ccccc3c3c4c(c5c6ccccc6n2c5c31)C(=O)NC4  inhibition (Phosphatidylinositol 4,5-bisphosphate 3-kinase catalytic subunit alpha isoform (PIK3CA, Homo sapiens, UniProt P42336, E545K); enzyme activity, inhibitor; 1 µM): 0%
C1=C/COCc2cc(ccc2OCCN2CCCC2)Nc2nccc(n2)-c2cccc(c2)COC/1  remaining binding (PIK3CA E542K; binding; 0.1 µM): 68%
Cc1cc(O)c(-c2ccc([C@@H](C)CN(C)C)cc2)c2c1[nH]c(=O)c1sccc12  inhibition (PIK3CA; enzyme activity, inhibitor; 0.1 µM): -4.62%
C=CC(=O)N1CCC[C@@H](n2nc(-c3ccc(Oc4ccccc4)cc3)c3c(N)ncnc32)C1  inhibition (Phosphatidylinositol 4,5-bisphosphate 3-kinase catalytic subunit alpha isoform (PIK3CA, Homo sapiens, UniProt P42336, C420R); enzyme activity, inhibitor; 1 µM): 28%
C#Cc1cnc(Nc2ccnc(CO)c2)nc1Nc1ccccc1S(C)(=O)=NC#N (stereo not shown)  remaining signal (PIK3CA; cell-free assay; 1 µM): 100%
Cc1ccc(NC(=O)c2ccnc(C(F)(F)F)c2)cc1-c1cc(OCCO)nc(N2CCOCC2)c1  remaining binding (PIK3CA H1047Y; binding; 1 µM): 74%
CC(C)S(=O)(=O)c1ccc2nccc(Nc3ccc4sc(C5CCCC5)nc4c3)c2c1  activity vs control (Phosphatidylinositol 4,5-bisphosphate 3-kinase catalytic subunit alpha isoform, with p85 (PIK3CA, Homo sapiens, UniProt P42336); enzyme activity, inhibitor; 1 µM): 98.5%
COc1ccc2[nH]c3c4[nH]c5ccc(OC)cc5c4c4c(c3c2c1)C(=O)NC4=O  remaining binding (PIK3CA; binding; 1 µM): 91%
N#Cc1ccc(NC(=O)Nc2ccccc2)cc1  remaining binding (PIK3CA; cell-free assay, competition with immobilised ligand; 25 µM): 92%
C[C@H]1CC[C@H](n2c3cnccc3c3cnc(Nc4ccc5c(n4)CCN(C(=O)CO)C5)nc32)CC1  remaining signal (PIK3CA E542K; cell-free assay; 1 µM): 100%
CC#CC(=O)N1CCC[C@H]1c1nc(-c2ccc(C(=O)Nc3ccccn3)cc2)c2c(N)nccn12  inhibition (Phosphatidylinositol 4,5-bisphosphate 3-kinase catalytic subunit alpha isoform (PIK3CA, Homo sapiens, UniProt P42336, Q546K); enzyme activity, inhibitor; 1 µM): 38%
